Assay results from ChEMBL document CHEMBL4118097, “Selective Inhibitors of Dual Leucine Zipper Kinase (DLK, MAP3K12) with Activity in a Model of Alzheimer's Disease” (J Med Chem, 2017).
Activity calls are given as the source filed them. The rule behind the calls is not given here.

What was measured:
[1] = target: Calcium/calmodulin-dependent protein kinase type IV (Homo sapiens) (UniProt Q16566); experiment: Inhibition of recombinant full length GST-tagged human CamK4 expressed in Escherichia coli at 1 uM by FRET assay relative to control
[2] = target: Tyrosine-protein kinase receptor UFO (Homo sapiens, UniProt P30530); experiment: Inhibition of recombinant His-tagged human AXL (473 to end residues) cytoplasmic domain expressed in insect cells by FRET assay
[3] = target: Tyrosine-protein kinase ITK/TSK (Homo sapiens) (UniProt Q08881); experiment: Inhibition of recombinant full length GST-tagged human ITK cytoplasmic domain (473 to end residues) expressed in baculovirus expression system at 1 uM by FRET relative to control
Tyrosine-protein kinase ITK/TSK (Homo sapiens), sequence (Q08881 whole entry, the tested form may be a part): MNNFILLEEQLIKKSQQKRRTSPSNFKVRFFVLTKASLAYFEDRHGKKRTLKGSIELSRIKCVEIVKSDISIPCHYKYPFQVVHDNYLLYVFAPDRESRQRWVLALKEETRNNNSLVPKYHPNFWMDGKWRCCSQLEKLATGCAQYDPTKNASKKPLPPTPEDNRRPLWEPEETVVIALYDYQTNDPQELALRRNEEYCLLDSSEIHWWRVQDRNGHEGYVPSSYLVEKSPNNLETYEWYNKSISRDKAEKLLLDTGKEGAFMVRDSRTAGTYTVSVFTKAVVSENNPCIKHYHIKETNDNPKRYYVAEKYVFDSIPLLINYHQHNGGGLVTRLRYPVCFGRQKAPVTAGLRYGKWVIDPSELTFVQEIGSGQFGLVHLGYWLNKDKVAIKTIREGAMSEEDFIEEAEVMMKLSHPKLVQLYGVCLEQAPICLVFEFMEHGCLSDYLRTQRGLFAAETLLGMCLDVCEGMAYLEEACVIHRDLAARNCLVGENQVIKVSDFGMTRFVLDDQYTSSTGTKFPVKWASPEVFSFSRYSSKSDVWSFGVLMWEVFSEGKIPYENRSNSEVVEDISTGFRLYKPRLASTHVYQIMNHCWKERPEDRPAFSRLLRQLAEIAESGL
How it was run: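 Single-concentration screen at 1 μM in Life Technologies SelectScreen, across a 220-kinase panel. Z′-LYTE format measures phosphorylation of a labeled peptide by FRET. Results are reported as percent inhibition.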

[4] = target: Tyrosine-protein kinase Mer (Homo sapiens) (UniProt Q12866); experiment: Inhibition of recombinant GST-tagged human Mer cytoplasmic domain expressed in baculovirus expression system at 1 uM by FRET assay relative to control
Tyrosine-protein kinase Mer (Homo sapiens), sequence (Q12866 whole entry, the tested form may be a part): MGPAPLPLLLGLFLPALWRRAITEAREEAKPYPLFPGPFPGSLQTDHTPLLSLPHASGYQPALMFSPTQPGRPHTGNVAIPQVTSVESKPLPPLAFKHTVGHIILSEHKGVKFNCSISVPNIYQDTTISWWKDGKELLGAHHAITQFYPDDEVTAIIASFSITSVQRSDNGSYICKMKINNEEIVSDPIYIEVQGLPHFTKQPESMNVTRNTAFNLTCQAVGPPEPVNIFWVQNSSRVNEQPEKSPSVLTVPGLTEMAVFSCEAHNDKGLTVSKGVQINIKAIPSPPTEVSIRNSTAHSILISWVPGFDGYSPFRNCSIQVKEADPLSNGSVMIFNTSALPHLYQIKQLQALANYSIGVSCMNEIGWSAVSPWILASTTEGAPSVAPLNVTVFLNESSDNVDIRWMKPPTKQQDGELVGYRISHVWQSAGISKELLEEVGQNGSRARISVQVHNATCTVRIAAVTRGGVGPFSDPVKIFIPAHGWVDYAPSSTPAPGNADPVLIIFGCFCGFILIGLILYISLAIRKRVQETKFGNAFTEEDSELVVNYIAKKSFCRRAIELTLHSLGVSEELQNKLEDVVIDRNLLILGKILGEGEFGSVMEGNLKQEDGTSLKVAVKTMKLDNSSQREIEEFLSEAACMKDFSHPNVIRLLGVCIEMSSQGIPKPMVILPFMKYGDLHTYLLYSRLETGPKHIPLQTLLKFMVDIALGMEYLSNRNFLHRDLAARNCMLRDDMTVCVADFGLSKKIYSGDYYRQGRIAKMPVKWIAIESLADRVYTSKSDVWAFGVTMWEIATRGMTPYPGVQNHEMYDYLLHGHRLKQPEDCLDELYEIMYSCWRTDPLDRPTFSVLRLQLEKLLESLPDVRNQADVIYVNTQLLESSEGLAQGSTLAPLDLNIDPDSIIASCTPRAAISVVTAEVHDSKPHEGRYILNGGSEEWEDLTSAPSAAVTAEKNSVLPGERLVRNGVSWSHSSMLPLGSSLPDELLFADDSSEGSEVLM
How it was run: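 Single-point screen at 1 μM compound in a 220-kinase panel run by Life Technologies (SelectScreen). Z′-LYTE format: phosphorylation of a labeled peptide substrate read by FRET. Values are reported as percent inhibition.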

[5] = target: Serine/threonine-protein kinase DCLK2 (Homo sapiens) (UniProt Q8N568); experiment: Inhibition of full length recombinant GST-tagged human DCAMKL2 expressed in baculovirus expression system at 1 uM by FRET assay relative to control
Serine/threonine-protein kinase DCLK2 (Homo sapiens), sequence (Q8N568 whole entry, the tested form may be a part): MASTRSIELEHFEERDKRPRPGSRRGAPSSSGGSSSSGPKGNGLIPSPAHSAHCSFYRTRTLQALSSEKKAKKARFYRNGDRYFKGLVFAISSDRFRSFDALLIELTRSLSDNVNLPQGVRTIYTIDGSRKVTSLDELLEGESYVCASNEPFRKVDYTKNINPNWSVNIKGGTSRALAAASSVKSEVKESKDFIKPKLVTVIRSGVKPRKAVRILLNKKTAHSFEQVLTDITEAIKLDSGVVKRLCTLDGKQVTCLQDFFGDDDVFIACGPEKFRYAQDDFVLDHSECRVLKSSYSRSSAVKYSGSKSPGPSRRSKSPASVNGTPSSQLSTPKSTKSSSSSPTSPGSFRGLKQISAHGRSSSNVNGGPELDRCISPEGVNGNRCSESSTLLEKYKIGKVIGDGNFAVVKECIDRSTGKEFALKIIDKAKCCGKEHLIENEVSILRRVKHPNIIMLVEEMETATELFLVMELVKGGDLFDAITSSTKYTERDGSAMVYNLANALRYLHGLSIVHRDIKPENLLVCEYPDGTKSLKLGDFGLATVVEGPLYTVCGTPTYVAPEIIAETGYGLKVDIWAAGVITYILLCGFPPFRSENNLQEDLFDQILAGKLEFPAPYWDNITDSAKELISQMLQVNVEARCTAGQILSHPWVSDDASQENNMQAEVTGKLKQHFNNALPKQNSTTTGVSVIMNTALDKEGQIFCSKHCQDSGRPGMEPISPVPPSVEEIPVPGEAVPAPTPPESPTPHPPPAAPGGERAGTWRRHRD

[6] = target: Macrophage colony-stimulating factor 1 receptor (Homo sapiens, UniProt P07333); experiment: Inhibition of recombinant His-tagged human CSF1R cytoplasmic domain (538 to 910 residues) expressed in baculovirus expression system by FRET assay
Macrophage colony-stimulating factor 1 receptor, sequence (P07333 whole entry, the tested form may be a part): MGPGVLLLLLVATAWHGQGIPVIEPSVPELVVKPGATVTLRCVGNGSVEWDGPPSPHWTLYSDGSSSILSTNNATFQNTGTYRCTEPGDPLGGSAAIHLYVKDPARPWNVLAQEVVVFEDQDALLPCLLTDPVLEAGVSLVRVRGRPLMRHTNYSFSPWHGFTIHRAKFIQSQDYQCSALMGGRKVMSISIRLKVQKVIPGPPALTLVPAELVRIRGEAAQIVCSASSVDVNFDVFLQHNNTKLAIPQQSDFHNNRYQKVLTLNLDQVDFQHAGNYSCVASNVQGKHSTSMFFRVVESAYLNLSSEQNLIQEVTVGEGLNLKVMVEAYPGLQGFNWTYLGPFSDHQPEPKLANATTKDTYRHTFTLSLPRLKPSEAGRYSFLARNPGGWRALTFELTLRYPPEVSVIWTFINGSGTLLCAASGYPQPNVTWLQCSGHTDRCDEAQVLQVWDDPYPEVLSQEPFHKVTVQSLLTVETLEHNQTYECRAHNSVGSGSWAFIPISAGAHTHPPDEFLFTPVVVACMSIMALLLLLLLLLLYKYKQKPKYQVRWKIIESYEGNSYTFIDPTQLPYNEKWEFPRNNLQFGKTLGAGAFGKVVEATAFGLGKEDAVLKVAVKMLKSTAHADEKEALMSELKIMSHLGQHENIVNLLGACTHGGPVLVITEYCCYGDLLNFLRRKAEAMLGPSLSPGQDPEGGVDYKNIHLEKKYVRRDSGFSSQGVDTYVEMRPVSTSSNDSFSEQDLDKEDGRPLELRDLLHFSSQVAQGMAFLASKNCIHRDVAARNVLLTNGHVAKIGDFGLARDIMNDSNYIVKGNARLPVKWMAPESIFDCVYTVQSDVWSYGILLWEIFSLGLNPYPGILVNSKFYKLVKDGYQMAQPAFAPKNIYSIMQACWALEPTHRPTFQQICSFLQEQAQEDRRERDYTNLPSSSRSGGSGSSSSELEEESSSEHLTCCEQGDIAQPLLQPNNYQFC

Ephrin type-A receptor 7 = Ephrin type-A receptor 7 (Homo sapiens, UniProt Q15375); experiment: Inhibition of recombinant GST-tagged human EphA7 cytoplasmic domain expressed in baculovirus expression system by FRET assay
[7] = target: Ribosomal protein S6 kinase alpha-3 (Homo sapiens) (UniProt P51812); experiment: Inhibition of recombinant full length His-tagged human RSK2 expressed in baculovirus expression system at 1 uM by FRET assay relative to control
Ribosomal protein S6 kinase alpha-3 (Homo sapiens), sequence (P51812 whole entry): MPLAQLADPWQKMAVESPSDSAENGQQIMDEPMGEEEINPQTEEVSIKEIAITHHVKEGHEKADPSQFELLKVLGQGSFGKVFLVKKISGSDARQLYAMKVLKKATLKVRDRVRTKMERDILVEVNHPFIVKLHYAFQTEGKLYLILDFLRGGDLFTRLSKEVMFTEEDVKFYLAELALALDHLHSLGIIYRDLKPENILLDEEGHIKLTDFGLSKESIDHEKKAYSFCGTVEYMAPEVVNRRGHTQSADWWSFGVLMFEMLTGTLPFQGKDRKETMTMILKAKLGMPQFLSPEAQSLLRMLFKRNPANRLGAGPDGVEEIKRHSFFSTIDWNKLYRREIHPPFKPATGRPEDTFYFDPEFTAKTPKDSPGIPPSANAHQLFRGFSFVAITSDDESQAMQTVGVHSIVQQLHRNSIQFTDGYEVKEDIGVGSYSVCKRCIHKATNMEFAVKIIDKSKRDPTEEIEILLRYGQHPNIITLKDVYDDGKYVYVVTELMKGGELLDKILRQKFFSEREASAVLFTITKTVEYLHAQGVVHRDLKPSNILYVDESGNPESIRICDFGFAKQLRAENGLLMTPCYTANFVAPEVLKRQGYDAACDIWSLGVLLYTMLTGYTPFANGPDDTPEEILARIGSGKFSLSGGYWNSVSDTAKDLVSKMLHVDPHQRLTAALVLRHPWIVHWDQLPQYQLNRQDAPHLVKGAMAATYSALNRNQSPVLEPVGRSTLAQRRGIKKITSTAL

Myotonin-protein kinase = Myotonin-protein kinase (Homo sapiens, UniProt Q09013); experiment: Inhibition of full length recombinant human DMPK expressed in baculovirus expression system by FRET assay
Mus musculus [8] = experiment: Down regulation of phosphorylated MKK4 level in cortical lysate of PS2APP mouse model at 15 to 50 mg/kg, po administered as single dose after 6 hrs by Western blot analysis; assay type: functional, organism-based
[9] = target: Serine/threonine-protein kinase PAK 4 (Homo sapiens, UniProt O96013); experiment: Inhibition of recombinant GST-tagged human PAK4 catalytic domain expressed in baculovirus expression system by FRET assay
[10] = target: T1, Mitogen-activated protein kinase kinase kinase 12 (Homo sapiens, UniProt Q12852); experiment: Inhibition of doxycycline inducible human DLK transfected in HEK293 cells assessed as JNK phosphorylation after […] in presence of 10% bovine serum by Hoechst-33342 staining-based assay; assay type: cell-based
T1 sequence (Q12852 whole entry): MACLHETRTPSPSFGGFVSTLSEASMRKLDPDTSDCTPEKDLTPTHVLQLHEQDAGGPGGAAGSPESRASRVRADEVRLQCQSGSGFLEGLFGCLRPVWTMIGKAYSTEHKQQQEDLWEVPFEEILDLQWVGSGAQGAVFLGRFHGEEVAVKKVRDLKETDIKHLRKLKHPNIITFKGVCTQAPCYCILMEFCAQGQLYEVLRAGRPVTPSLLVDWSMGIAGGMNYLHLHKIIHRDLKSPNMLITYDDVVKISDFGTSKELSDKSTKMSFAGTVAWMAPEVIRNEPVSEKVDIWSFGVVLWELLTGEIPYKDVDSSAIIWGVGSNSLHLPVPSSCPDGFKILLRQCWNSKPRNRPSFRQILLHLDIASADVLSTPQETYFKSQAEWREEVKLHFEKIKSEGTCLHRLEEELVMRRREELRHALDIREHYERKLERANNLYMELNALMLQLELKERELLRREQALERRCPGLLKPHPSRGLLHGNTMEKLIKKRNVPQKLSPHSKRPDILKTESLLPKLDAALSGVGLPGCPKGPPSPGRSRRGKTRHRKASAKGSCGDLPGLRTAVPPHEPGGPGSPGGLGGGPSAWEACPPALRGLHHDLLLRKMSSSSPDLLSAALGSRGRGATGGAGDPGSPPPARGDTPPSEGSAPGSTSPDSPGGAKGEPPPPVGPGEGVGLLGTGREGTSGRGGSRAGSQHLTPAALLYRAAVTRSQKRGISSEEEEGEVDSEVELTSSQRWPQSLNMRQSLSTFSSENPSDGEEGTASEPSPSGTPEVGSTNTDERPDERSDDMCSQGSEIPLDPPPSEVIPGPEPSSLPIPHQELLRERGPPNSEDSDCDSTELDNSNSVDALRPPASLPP

[11] = target: Protein kinase C zeta type (Homo sapiens) (UniProt Q05513); experiment: Inhibition of PKCzeta (unknown origin) at 1 uM by FRET assay relative to control
[12] = target: Death-associated protein kinase 3 (Homo sapiens) (UniProt O43293); experiment: Inhibition of recombinant full length GST-tagged human ZIPK expressed in baculovirus expression system at 1 uM by FRET assay relative to control
Death-associated protein kinase 3 (Homo sapiens), sequence (O43293 whole entry, looked up): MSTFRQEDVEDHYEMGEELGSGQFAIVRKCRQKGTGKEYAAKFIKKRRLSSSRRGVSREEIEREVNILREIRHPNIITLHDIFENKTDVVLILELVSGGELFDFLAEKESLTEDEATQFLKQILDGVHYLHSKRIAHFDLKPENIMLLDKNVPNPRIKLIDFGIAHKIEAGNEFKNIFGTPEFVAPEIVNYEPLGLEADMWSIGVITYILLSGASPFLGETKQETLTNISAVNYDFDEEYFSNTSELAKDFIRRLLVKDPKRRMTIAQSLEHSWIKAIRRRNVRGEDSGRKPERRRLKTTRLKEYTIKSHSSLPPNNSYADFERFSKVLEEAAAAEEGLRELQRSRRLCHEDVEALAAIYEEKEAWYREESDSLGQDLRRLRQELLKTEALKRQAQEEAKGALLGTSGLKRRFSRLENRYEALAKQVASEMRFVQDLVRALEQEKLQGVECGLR

Mus musculus [13] = experiment: In-vivo inhibition of DLK in PS2APP mouse model assessed as reduction in phosphorylated c-jun level in cortical lysate at 15 mg/kg, po administered as single dose after 6 hrs by Western blot analysis; assay type: functional, organism-based
Mus musculus [14] = experiment: In-vivo inhibition of DLK in PS2APP mouse model assessed as reduction in phosphorylated c-jun level in cortical lysate at 50 mg/kg, po administered as single dose after 6 hrs by Western blot analysis; assay type: functional, organism-based
[15] = target: Serine/threonine-protein kinase 26 (Homo sapiens) (UniProt Q9P289); experiment: Inhibition of recombinant GST-tagged human MST4 expressed in baculovirus at 1 uM by FRET assay relative to control
Mus musculus [16] = experiment: In-vivo inhibition of DLK in PS2APP mouse model assessed as reduction in phosphorylated c-jun level in cortical lysate at 15 mg/kg, po administered as single dose after 6 hrs by Western blot analysis relative to control; assay type: functional
How it was run: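 Homozygous PS2APP mice aged 9–10 months got one oral dose of 15 mg/kg as an MCT suspension, or vehicle; n = 7–8 per group. At 6 h: terminal plasma by cardiac puncture under deep anaesthesia, then PBS perfusion. Left cortex frozen at −80 °C and homogenised in 10 volumes RIPA. p-c-Jun read by Western blot with a GAPDH control, compared with vehicle (Dunnett's test).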

[17] = target: Calcium/calmodulin-dependent protein kinase type 1 (Homo sapiens) (UniProt Q14012); experiment: Inhibition of recombinant full length His-tagged human CaMK1 expressed in baculovirus expression system at 1 uM by FRET assay relative to control
Calcium/calmodulin-dependent protein kinase type 1 (Homo sapiens), sequence (Q14012 whole entry, looked up): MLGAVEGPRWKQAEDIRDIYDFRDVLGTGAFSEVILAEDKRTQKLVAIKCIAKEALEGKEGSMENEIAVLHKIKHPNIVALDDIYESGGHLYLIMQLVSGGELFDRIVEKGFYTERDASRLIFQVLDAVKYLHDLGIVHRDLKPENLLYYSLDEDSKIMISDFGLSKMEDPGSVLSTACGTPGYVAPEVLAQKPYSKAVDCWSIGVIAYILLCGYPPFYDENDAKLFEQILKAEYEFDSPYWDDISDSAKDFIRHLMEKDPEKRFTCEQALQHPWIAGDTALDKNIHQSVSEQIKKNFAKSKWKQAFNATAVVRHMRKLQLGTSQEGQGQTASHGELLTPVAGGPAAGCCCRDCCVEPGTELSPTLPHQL

Compound | inhibition [1] [%] | IC50 [2] [µM] | inhibition [3] [%] | inhibition [4] [%] | inhibition [5] [%] | IC50 [6] [µM] | IC50 (Ephrin type-A receptor 7) [µM] | inhibition [7] [%] | IC50 (Myotonin-protein kinase) [µM] | Activity (Mus musculus [8]) | IC50 [9] [µM] | IC50 [10] [µM] | inhibition [11] [%] | inhibition [12] [%] | inhibition (Mus musculus [13]) | inhibition (Mus musculus [14]) | inhibition [15] [%] | inhibition in vivo at 15 mg/kg (Mus musculus [16]) [%] | inhibition [17] [%]
Nc1ncc(-c2cc([C@H]3[C@@H]4CN(C5COC5)C[C@@H]43)n(CC3CC3)n2)cc1C(F)(F)F | 12.4 | 0.448 | 0.8 | 37 | -0.8 | 1.22 | 0.665 | 2 | 1.38 |  |  |  |  |  |  |  |  |  | 
CC(C)n1nc(-c2cnc(N)c(OC(F)(F)F)c2)cc1[C@H]1[C@@H]2CN(C3COC3)C[C@@H]21 |  |  | 10.9 | 22.5 | -1.6 |  |  | 2.8 |  | Active | 0.673 | 0.129 | 5.9 | 3.5 | Active | Active | -3.5 | 42 | -5.9
